Shown are actives, neighbours in structure and some others; about 3.7% of the full set was active somewhere.
NPY1 pot ag: human NPY-Y1 potentiation or agonism, primary screen; NPY-Y1 expressing cells, potentiator/agonist activation; activation, % at 3.6 µM; P25929; actives 0.37% (n = 220,000); AID 1304; in the data active = activation above about 33%, passing the limit was not always enough;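 note: cells stimulated with NPY at EC10 then isoproterenol at EC100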
NPY2 pot ag: potentiators or agonists of human neuropeptide Y receptor Y2. P49146. cells expressing NPY-Y2, potentiator/agonist read-out. activation, % at 3.6 µM. actives 0.45% (n = 220,000). AID 1359; in the data active = activation above about 27%;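 note: cells stimulated with NPY near EC25 plus isoproterenol at EC100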
NPY Y1 blocker: blocks the human neuropeptide Y Y1 receptor | actives 1% (n = 200,000) | P25929 | inhibition, % at 3.6 µM | HEK293-CNG Y1 cells, membrane potential fluorescence; NPY at EC95, then isoproterenol;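 active = inhibition above the campaign mean inhibition of all tested compounds plus 3 SD, cut at about 20% in these data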
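Material: HEK293 cells co-expressing NPY Y1 receptor and cyclic-nucleotide gated channel. Timing: compound incubation 1 h at room temperature, readout 45 min post-stimulation. Signal: fluorescence, membrane potential probe.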
NPY Y2 blocker: NPY-Y2 (human) receptor antagonism | NPY-Y2 expressing cells, antagonist mode | P49146 | actives 0.99% (n = 140,000) | AID 793 | inhibition, % at 2.7 µM
Cl transport mod: modulates chloride dependent transport by human KCC2; actives 2.2% (n = 190,000); AID 1456; B-score of Tl+ flux slope (higher = more flux/activation; lower = inhibition) at 10 µM; KCC2 cells, thallium flux FluoZin-2 fluorescence; Q9H2X9;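 active = thallium flux slope and its plate-corrected score both differing from the plate sample mean at a set confidence after two filtering rounds, in either direction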;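 note: slope of fluorescence scaled to starting intensity during 10 to 20 s after thallium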
Furin inh: human furin inhibition. actives 0.061% (n = 220,000). P09958. purified furin, fluorogenic substrate cleavage. inhibition, % at 20 µM or 30 µM; in the data active = inhibition above about 25%
Target sequence (P09958 108-714 limits assumed): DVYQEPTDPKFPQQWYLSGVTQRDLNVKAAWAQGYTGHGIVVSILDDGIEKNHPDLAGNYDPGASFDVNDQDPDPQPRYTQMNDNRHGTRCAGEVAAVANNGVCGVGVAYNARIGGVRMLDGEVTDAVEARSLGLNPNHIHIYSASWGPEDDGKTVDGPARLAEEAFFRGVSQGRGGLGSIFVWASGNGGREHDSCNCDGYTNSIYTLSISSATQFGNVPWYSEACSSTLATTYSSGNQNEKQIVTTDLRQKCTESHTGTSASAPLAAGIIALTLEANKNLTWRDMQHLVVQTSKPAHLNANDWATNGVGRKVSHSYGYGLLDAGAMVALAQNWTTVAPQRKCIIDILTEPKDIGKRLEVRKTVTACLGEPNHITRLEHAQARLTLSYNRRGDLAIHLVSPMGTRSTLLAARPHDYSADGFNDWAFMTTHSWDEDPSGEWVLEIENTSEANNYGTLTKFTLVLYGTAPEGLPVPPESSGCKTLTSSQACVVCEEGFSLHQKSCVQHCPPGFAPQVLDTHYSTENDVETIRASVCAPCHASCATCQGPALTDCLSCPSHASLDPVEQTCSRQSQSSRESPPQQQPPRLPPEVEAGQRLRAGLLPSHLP
NPY1 antag conf: human NPY-Y1 antagonism, confirmation; AID 1254; inhibition, % at 3.6 µM; actives 21% (n = 1,200); HEK293-CNG NPY-Y1, membrane potential fluorescence, cAMP; NPY challenge against isoproterenol-raised cAMP; shares compounds with NPY Y1 blocker; in the data active = inhibition above about 20%
NPY2 antag ctr: human NPY-Y2 antagonism in NPY-Y1 counter-screen; shares compounds with NPY Y1 blocker; HEK293 NPY-Y2 CNG membrane potential fluorescence; cells given NPY, then isoproterenol; inhibition, % at 3.6 µM; actives 28% (n = 1,200)
Hits are given with their value; i = inactive; nt = no result given. Cut-off read from the data, not from the text of the source, unless noted: active = inhibition above about 17%; inactive = the rest.

SMILES	NPY1 pot ag	NPY2 pot ag	NPY Y1 blocker	NPY Y2 blocker	Cl transport mod	Furin inh	NPY1 antag conf	NPY2 antag ctr
COc1ccc(Br)cc1CNC(=O)CCc1nc(-c2ccc(C)cc2)no1	i	i	21.4	i	i	25.8	i	i
COCC(=O)Nc1ccccc1C#N	i	i	21.4	i	i	i	i	i
CS(=O)(=O)N(CC(=O)NCc1ccncc1)C1CCCCC1	i	i	i	nt	i	i	nt	nt
Cc1ccc(C(=O)Nc2nc(=O)n(C(=O)CC(C)C)s2)cc1	i	i	i	i	i	i	nt	nt
CCc1ccc(NC(=O)COC(=O)CN2C(=O)COc3ccccc32)cc1	i	i	i	i	i	i	nt	nt
COc1ccc(CN2C(=O)c3ccccc3C2C(=O)NC2CCCCCC2)c(OC)c1 (configuration not stated)	i	i	24.3	nt	i	i	i	i
CCc1ccc(NC(=O)CSc2nc3ccccc3c(=O)n2CCCN2CCC(C)CC2)cc1	i	i	37.6	nt	i	i	47.4	50.6
CC(Oc1ccc(F)cc1)C(=O)Nc1ccc2ccccc2c1 (configuration not stated)	i	i	40.6	i	nt	i	i	i
CCOC(=O)c1c(NC(=O)C2COc3ccccc3O2)sc2c1CCN(Cc1ccccc1)C2 (configuration not stated)	i	i	22.5	i	i	i	22.6	19.9
Cc1cc(C)c(-n2c(SCCS(=O)(=O)c3ccc(F)cc3)n[nH]c2=O)c(C)c1	i	i	nt	nt	i	i	nt	nt
CC1CN(C(=O)c2ccc(N3CCCCC3)c([N+](=O)[O-])c2)CC(C)O1 (configuration not stated)	i	i	i	i	i	i	nt	nt
C=CCOC(=O)/C(=C\c1ccc(OC)cc1)NC(=O)c1ccco1	i	i	88.6	i	i	i	i	i
O=C(NC1CCCC1)C(c1cccnc1)N(CCc1ccccc1)C(=O)c1ccco1 (configuration not stated)	i	i	i	nt	i	i	nt	nt
CC1CC(C)CN(S(=O)(=O)c2ccc(C(=O)N(c3ccccn3)C3CCCCC3)cc2)C1 (configuration not stated)	i	i	30.7	nt	i	i	i	i
Cc1[nH]c2ccccc2c1/C=N/NS(=O)(=O)c1ccccc1	i	i	i	nt	i	i	nt	nt
COc1ccc(C(=O)N/N=C(\c2ccccc2)c2ccccn2)cc1	i	i	i	i	i	i	nt	nt
C/C(=N\Nc1nc2ccccc2[nH]1)c1cc2ccccc2o1	i	i	33.1	i	i	i	i	17.4
COc1cc(NC(=O)c2ccc(Cl)cc2)c(OC)cc1Cl	i	i	31.1	i	i	i	i	i
CCN(CC)c1ccc2c(c1)OC(N)=C(C#N)C2c1cccnc1 (configuration not stated)	i	i	27	i	nt	i	i	i
CCOc1ccc(Cc2nnc(SCC(=O)c3ccc(OC)cc3)o2)cc1	i	i	i	i	i	i	nt	nt
CCCC(OC(=O)CN1C(=O)COc2ccccc21)C(=O)NC1CCCC1 (configuration not stated)	i	i	24.0	i	i	i	i	i
COC(=O)c1sc(=S)n(Cc2ccccc2)c1C	i	i	nt	nt	i	i	nt	nt
OC12CCCCC1C(c1ccc3c(c1)OCO3)N(Cc1ccc(F)cc1)CC2 (configuration not stated)	i	i	i	i	nt	i	nt	nt
COc1ccc(Oc2cn[nH]c2-c2ccc(O)cc2O)cc1	i	i	61.4	i	nt	i	40.2	i
Nc1nc(CN2CCN(c3ccccc3)CC2)nc(N2CCCc3ccccc32)n1	i	i	22	i	i	i	i	i
SMILES	NPY1 pot ag	NPY2 pot ag	NPY Y1 blocker	NPY Y2 blocker	Cl transport mod	Furin inh	NPY1 antag conf	NPY2 antag ctr
COC(=O)NNC(=O)COc1ccccc1C	i	i	i	i	i	i	nt	nt
COc1cc(NC(=O)C2COc3ccccc3O2)c(OC)cc1Cl (configuration not stated)	i	i	31.1	i	nt	i	i	i
Oc1cc2ccccc2cc1-c1n[nH]c(=S)o1	i	i	40.2	i	i	i	i	i
CCOC(=O)c1cncc(C#CCO)c1	i	i	nt	nt	nt	i	nt	nt
CC1CCCC(NC(=O)CSc2ccc(F)cc2)C1C (configuration not stated)	i	i	67.5	nt	i	i	i	i
CC(C)CCNC(=O)/C=C/c1ccc(Br)cc1	i	i	20.3	i	i	i	i	i
COc1ccccc1OCC(=O)NCCSCc1cccc(Cl)c1	i	i	i	i	i	i	nt	nt
CCN(C(=O)Cc1ccc(Br)cc1)C1CCCCC1	i	i	i	i	i	i	nt	nt
Fc1ccc(Nc2c3c(nc4ccccc24)CCC3)cc1	i	i	23.4	nt	i	i	i	i
CC(C)C(=O)Nc1ncc(C(F)(F)F)cc1Cl	i	i	i	i	i	i	nt	nt
COc1ccc(C)cc1NC(=O)CSc1nnc(COc2ccccc2)n1Cc1ccco1	i	i	20.8	i	i	i	i	i
COCCCn1nnnc1SCC(=O)N1c2ccccc2CC1C (configuration not stated)	i	i	i	nt	i	i	nt	nt
O=C1N(c2ccccc2)C[C@@H]2C[C@@H](c3cc4ccccc4o3)N3CCC[C@@]123	i	i	27	nt	i	i	i	i
Cn1nc(-c2ccc(N3CCN(CCO)CC3)c([N+](=O)[O-])c2)c2ccccc2c1=O	i	i	i	nt	i	i	nt	nt
O=C(c1cnc2c(c1)COc1ccc(Cl)cc1-2)c1ccccc1O	i	i	22.0	i	i	i	i	i
CC12CCC(C(=O)Nc3cc(Cl)ccc3Cl)(C/C1=N\O)C2(C)C (configuration not stated)	i	i	i	i	i	i	nt	nt
COc1ccc(/C(N)=N/OC(=O)CSc2ccc(C)cc2)cc1OC	i	i	21	i	i	i	i	i
CCN(CC)c1ncnc2scc(C3COc4ccccc4O3)c12 (configuration not stated)	i	i	38	i	i	i	i	i
COC(=O)c1ccc(CSc2nc3c(c(=O)n2-c2ccc(F)cc2)SCC3)o1	i	i	21.4	i	i	i	i	i
Cc1cc(C(=O)N/N=C(\CCC(=O)O)c2cccs2)c2ccccc2n1	i	i	34.6	nt	i	i	i	i
Cc1ccc(S(=O)(=O)NCCC(=O)Nc2ccc(Cl)c(Cl)c2)cc1	i	i	i	i	i	i	nt	nt
S=c1[nH]nc(Cn2cnc3ccccc32)n1-c1ccccc1	i	i	i	nt	i	i	nt	nt
C/C(Cc1ccccc1)=N\NC(=O)CNC(=O)c1ccc(Cl)cc1Cl	i	i	nt	nt	i	i	nt	nt

Screening results (PubChem)
